# High-throughput results deposited in PubChem BioAssay by several laboratories.
# An excerpt weighted towards active compounds, which were near 1.6% of everything screened.
# ASAP1 GAP inh = ASAP1 ArfGAP inhibition; inhibition, % at 16.5 µM; AID 624377; ASAP1-stimulated ARF1 GTP hydrolysis, GDP FP detection; actives 0.19% (n = 360,000); in the data active = inhibition above about 25%;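 note: 0% = vehicle with enzyme and substrate and 100% = no enzyme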
# Target sequence (Q9ULH1 325-724 limits assumed): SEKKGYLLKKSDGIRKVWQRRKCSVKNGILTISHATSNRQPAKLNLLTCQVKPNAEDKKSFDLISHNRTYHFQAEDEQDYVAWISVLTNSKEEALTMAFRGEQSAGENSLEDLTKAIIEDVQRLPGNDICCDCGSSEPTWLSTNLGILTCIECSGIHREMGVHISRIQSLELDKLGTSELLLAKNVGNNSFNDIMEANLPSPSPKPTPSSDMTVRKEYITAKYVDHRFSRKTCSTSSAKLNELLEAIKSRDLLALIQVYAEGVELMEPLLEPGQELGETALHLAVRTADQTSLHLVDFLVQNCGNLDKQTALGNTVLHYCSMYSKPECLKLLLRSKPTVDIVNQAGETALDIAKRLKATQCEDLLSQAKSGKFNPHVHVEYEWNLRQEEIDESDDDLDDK
# ARFGAP1 inh = rat ARFGAP1 inhibition; Q62848; Arfgap1-stimulated ARF1 GTP hydrolysis, GDP FP detection; inhibition, % at 16.5 µM; actives 0.26% (n = 360,000); AID 651572;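 active = inhibition above a per-plate limit, mean inhibition of low control wells plus 3 SD, cut at about 25% in these data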;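 note: 0% = DMSO wells with enzyme and 100% = wells lacking Arfgap1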
# Target sequence (Q62848 1-136 limits assumed): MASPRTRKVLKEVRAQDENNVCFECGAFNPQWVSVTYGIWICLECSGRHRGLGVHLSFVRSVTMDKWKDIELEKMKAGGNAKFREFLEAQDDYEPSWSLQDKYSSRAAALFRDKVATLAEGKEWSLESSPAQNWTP
#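 Material: truncated rat Arfgap1 GAP domain; Incubation: compound-enzyme preincubation 20 min, reaction 120 min, detection 60 min, 25 °C; Read-out: percent inhibition of Arfgap1-stimulated GTP hydrolysis; Technique: FP, GDP Alexa 633 tracer displaced from anti-GDP antibody, 620/688 nm; Controls: No-Arfgap1 wells (100%) versus DMSO full-reaction wells (0%); Replication: single well per compound.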
# H9c2 protect = myocardial damage modulation in H9c2 cells | H9c2 cardiomyocytes, H2O2 injury protection, ATPLite, 2 h | protection from H2O2 cell death, % at 20 µM | actives 0.63% (n = 360,000);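 active = compounds giving at least 50% protection of heart cells from peroxide-induced death in the single-dose screen, raw or plate-pattern-corrected value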;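 note: 0% = DMSO wells with peroxide and 100% = DMSO wells without peroxide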
# Neddyl block = inhibitors of human cullin neddylation | P61081+Q13564 | TR-FRET cullin neddylation, biochemical | inhibition, % at 25 µM | actives 0.58% (n = 360,000); in the data active = inhibition above about 36%
# Neddyl inh conf = cullin neddylation inhibition, confirmation | calls only at 25 µM | actives 13% (n = 1,800) | AID 652217 | shares compounds with Neddyl block | TR-FRET cullin neddylation biochemical assay; in the data active = inhibition above about 40%;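 note: neddylation substrate is the cullin 1 ring ligase complex with SKP2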
# Active calls of the source: *; i = inactive; . = no result given; + = active, no number.
SMILES,ASAP1 GAP inh,ARFGAP1 inh,H9c2 protect,Neddyl block,Neddyl inh conf
O=S(=O)(Nc1nc2ccccc2nc1NCC1CCCO1)c1ccccc1 (stereo not drawn),6,-11,5,39*,i
CC1=C(C(=O)N(C(C)C)C(C)C)CC(CC(=O)NC2CCCCC2)C(=O)N1Cc1ccc(C(C)(C)C)cc1 (stereo not drawn),-12,-9,-2,3,.
CCOC(=O)c1ccc(-c2c(-c3ccccc3OC)oc3ccccc23)cc1F,1,-1,-6,.,.
COc1cc(C=NNC(=O)c2ccc(NS(=O)(=O)c3cccs3)cc2)cc(Br)c1O,9,-9,0,50*,+
CC(C)Cc1csc(NC(=O)c2ccc(Cl)cc2)c1C(=O)O,-18,0,-10,45*,i
O=c1c2ccccc2nc2c3ccccc3c(NCc3ccccn3)nn12,3,8,47,.,.
CCOCc1cnc(C)nc1NCC(=O)c1c(C)n(C)c2ccc(OC)cc12,14,-7,12,5,.
Cc1cc(N2CCNC[C@H]2C)ccc1N1CCS(=O)(=O)CC1,5,-6,.,.,.
CCc1nc(N2CCN(Cc3ccc4c(c3)OCO4)CC2)c2oc3ccccc3c2n1,-7,0,-9,44*,i
COC(=O)c1cc2c(c3c4cc(C)ccc4n(S(=O)(=O)c4cccc(C)c4)c13)C(=O)N(Cc1ccc(C(F)(F)F)cc1)C2,4,13,.,.,.
CCOC(=O)C(C)Oc1ccc(C2NC(=O)NC(C)=C2C(C)=O)cc1Br (stereo not drawn),-8,0,55*,-2,.
O=C(Cc1n[nH]c(=O)c2ccccc12)OCC(=O)c1ccc(F)cc1,-12,-19,42,3,.
Cc1ccc(NC(=S)N/N=C/c2c(C)nn(-c3ccccc3)c2N2CCCC2)cc1,7,4,0,7,.
C[C@H](CO)N1C[C@H](C)[C@@H](CN(C)C(=O)Nc2ccccc2)Oc2ccc(NC(=O)Nc3ccc(C(F)(F)F)cc3)cc2C1=O,8,-2,-2,0,.
COc1ccc(C2CC(c3ccccc3)=NN2C(=O)COC(=O)/C=C/c2ccc(O)c(OC)c2)cc1 (stereo not drawn),5,-1,-9,44*,i
CN(C)c1ccc(C=c2c3cc([N+](=O)[O-])ccc3n3c2cc(-c2ccccc2)[n+]3C)cc1,20,39*,-20,-11,.
FC(F)C(F)(F)Oc1cccc(Nc2nccn3c(-c4cccc5cccnc45)cnc23)c1,4,5,8,28,.
O=C(Nc1ccccc1)N1N=C(c2cccs2)CC1c1cccs1 (stereo not drawn),-7,-7,-5,40*,i
CC(C)N=c1scc(-c2cccs2)n1/N=C/c1ccc(O)c(O)c1O,12,2,50*,-9,.
Oc1cccc(C2c3[nH]c4ccccc4c3CCN2Cc2ccoc2)c1 (stereo not drawn),5,13,-8,17,.
COc1cccc(-c2ccc(C#N)c(OC(=O)c3ccc(Cl)cc3)n2)c1,3,-3,-3,41*,i
COc1ccc(-c2cc(-c3nnc(COC(=O)c4ccc(O)cc4)o3)c3ccccc3n2)cc1OC,6,11,38,.,.
c1cncc(CNc2ncnc3ccc(-c4ccc5c(c4)OCO5)cc23)c1,13,17,10,28*,i
CCN(CC(=O)NCc1cccs1)C(=O)/C=C/c1cc(OC)c(OC)c(OC)c1,-11,-10,1,39*,+
Brc1ccc(-c2ccc(/C=N/Nc3nc(N4CCOCC4)nc(N4CCOCC4)n3)o2)cc1,-7,7,95*,46*,i
SMILES,ASAP1 GAP inh,ARFGAP1 inh,H9c2 protect,Neddyl block,Neddyl inh conf
O=C(N/N=C/c1cc([N+](=O)[O-])ccc1O)C1CCCCC1,-1,7,52*,-31,.
COc1ccc(N2C(=O)c3ccccc3NC2(C)C)cc1,0,1,0,.,.
COc1ccc(-c2cc(C(=O)Nc3ccccc3SC)no2)cc1OC,9,8,-9,42*,i
CNc1ccc(-c2cccc(C#N)c2)cn1,2,-10,-8,.,.
COc1ccc(-c2csc3nc[nH]c(=O)c23)cc1OC,7,-9,0,-1,.
COc1ccc(/C=N/NC(=O)c2ccc(N(C)S(=O)(=O)c3ccccc3)cc2)c(OC)c1,19,5,-3,43*,i
CCN(CCO)c1ncnc2c1sc1nc(C(C)C)c3c(c12)CC(C)(C)OC3,-12,6,60*,-108,.
CCCc1c(C)[nH]c2nc3ccccc3n2c1=O,-7,6,3,46*,i
Cc1cc(Oc2cccnc2)ccc1NC(=O)Cc1c[nH]c2ccccc12,-9,2,.,.,.
N#C/C(=C\c1ccc(OCCN2CCOCC2)cc1)C(=O)Nc1ccccc1,0,1,6,-2,.
CCOc1cc(C2NC(=O)c3ccccc3O2)ccc1OC(C)C (stereo not drawn),1,-8,-2,45*,i
O=C(O)CCC(=O)N1N=C(c2ccc(Br)cc2)CC1c1cccs1 (stereo not drawn),-1,8,-3,-12,.
COc1cc2c(cc1OC)C(C(=O)O)C(c1ccc3c(c1)OCO3)N(C)C2=O (stereo not drawn),-4,-1,.,.,.
C[C@@H]1CN([C@@H](C)CO)C(=O)CCCn2cc(nn2)CO[C@H]1CN(C)C(=O)NC1CCCCC1,-10,0,.,.,.
CCOC(=O)Cc1cc(=O)n2[nH]c(C)c(-c3ccc(OC)cc3)c2n1,1,1,7,42*,.
COc1ccccc1CCn1cnc(-c2ccc(Cl)cc2)c1CC(C)C,4,0,.,.,.
C=CCN1C(=O)c2n[nH]c(COC)c2C1c1ccc(C)cc1 (stereo not drawn),6,1,.,.,.
Cc1cc(N2CCOCC2)nc2ccc(NC(=S)NC(C)C)cc12,-3,5,7,50*,i
CCN1C(=O)CCN(C2CCCC2)c2nc(Nc3ccc(C(=O)NC4CCN(C)CC4)cc3OC)ncc21,5,-5,-30,31*,i
CCOC(=O)c1c(NC(=O)COC(=O)c2nccnc2N)sc(C(=O)N(C)C)c1C,3,-11,11,45*,i
O=C(Nc1ccc(/C=C/c2nc3ccccc3o2)cc1)c1c(F)cccc1F,-1,13,-11,.,.
CCC(=O)N/C(N)=N/c1nc(C)c2cc(OC)ccc2n1,-8,5,-8,46*,+
COc1ccc(NC(=O)OC[C@@H]2CSCCS(=O)(=O)N2)cc1,-9,1,.,.,.
Oc1ccccc1/C=N/NC(=S)NCCc1ccccc1,-1,-9,12,42*,i
O=C1C=C(N2CCOCC2)c2cccc3cccc1c23,-1,5,61*,-53,.
CCOC(=O)C1=c2s/c(=C\c3ccncc3)c(=O)n2C(N)=C(C(=O)OC)C1c1ccncc1 (stereo not drawn),-11,13,68*,-18,.
CCOCCN1CCN(c2c(C)c(C)nc3cc(-c4cc(OC)cc(OC)c4)nn23)CC1,18,-6,41,45*,i
NC(=O)c1ncn([C@@H]2O[C@H](C(=O)N[C@H](Cc3c[nH]c4ccccc34)C(=O)NCC(=O)N3CCCCC3)[C@@H](O)[C@H]2O)n1,-4,-7,.,.,.
